# Data published in PMC8905529 (RSC Chemical Biology, 2022).
# Where a SMILES comes first, the peptide text is derived from it. [ ]: non-standard residue; d: D form. Cha = N[C@@H](CC1CCCCC1)C(=O)O; hLeu = CC(C)CC[C@H](N)C(=O)O
# How the values were obtained:
# chymotrypsin = test: Enzymatic; format: in vitro ADME; settings: chymotrypsin in PBS, pH 7.4
# In short: (§1)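 Test peptide at 0.33 mM final in PBS (pH 7.4) with trypsin or chymotrypsin at 0.05 μg mL−1 final. Incubated at 37 °C with shaking (200 rpm) for 24 h. Fragments were identified by MALDI-TOF MS and ESI-TOF LC-MS.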
# trypsin = test: Enzymatic; format: in vitro ADME; settings: trypsin in PBS, pH 7.4
# In short: as §1
# ComD1 receptor [1] = target: T1, ComD1 receptor (Streptococcus pneumoniae serotype 2, UniProt A0A0H2ZM50); test: β-galactosidase competitive inhibition reporter assay, D39pcomX::lacZ; format: cell-based
# T1 sequence (A0A0H2ZM50 1-441): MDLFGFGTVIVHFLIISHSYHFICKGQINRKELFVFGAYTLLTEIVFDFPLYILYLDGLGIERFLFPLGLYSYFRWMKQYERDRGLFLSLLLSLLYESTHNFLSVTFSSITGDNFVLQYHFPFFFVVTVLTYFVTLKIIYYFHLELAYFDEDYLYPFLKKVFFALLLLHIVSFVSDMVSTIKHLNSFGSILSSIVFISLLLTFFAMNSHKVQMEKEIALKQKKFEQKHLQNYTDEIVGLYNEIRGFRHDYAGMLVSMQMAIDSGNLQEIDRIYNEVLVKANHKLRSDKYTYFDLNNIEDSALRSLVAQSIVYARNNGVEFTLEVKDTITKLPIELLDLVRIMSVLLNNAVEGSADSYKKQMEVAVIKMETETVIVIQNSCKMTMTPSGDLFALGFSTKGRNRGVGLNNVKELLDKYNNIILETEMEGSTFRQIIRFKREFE
# In short: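 Early-exponential D39pcomX::lacZ in THY (OD600 0.30–0.35) was incubated 30 min at 37 °C. Cells were then Triton X-100-lysed and given ONPG (0.4 mg mL−1) for 3 h at 37 °C, quenched with sodium carbonate, and read at OD420/550 for Miller units.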
# ComD1 receptor [2] = target: T1, ComD1 receptor; test: β-galactosidase activation reporter assay, D39pcomX::lacZ; format: cell-based
# In short: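 D39pcomX::lacZ was grown on THY agar (5% horse serum, 4 μg mL−1 chloramphenicol), then in THY overnight, diluted 1:50 and grown to OD600 0.30–0.35. […] After 30 min at 37 °C, cells were lysed with Triton X-100 and given ONPG (0.4 mg mL−1, pH 7.0) for 3 h. Reads: OD420/550, Miller units; EC50 by nonlinear regression.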
SMILES,half-life at 0.33 mM (chymotrypsin) [h],half-life at 0.33 mM (trypsin) [h],IC50 (ComD1 receptor [1]) [nM],EC50 (ComD1 receptor [2]) [nM]
CC[C@H](C)[C@H](NC(=O)[C@H](Cc1ccccc1)NC(=O)[C@H](CC(=O)O)NC(=O)[C@H](CCCNC(=N)N)NC(=O)[C@H](Cc1ccccc1)NC(=O)[C@H](CC1CCCCC1)NC(=O)[C@H](CCCCN)NC(=O)[C@H](CO)NC(=O)[C@H](CC(C)C)NC(=O)[C@H](CCCNC(=N)N)NC(=O)[C@H](CCSC)NC(=O)[C@H](C)N)C(=O)N[C@@H](CC(C)C)C(=O)N[C@@H](CCC(N)=O)C(=O)N[C@@H](CCCNC(=N)N)C(=O)N[C@@H](CCCCN)C(=O)N[C@@H](CCCCN)C(=O)O [CSP1-E1A/F7Cha] (H-AMRLSK[Cha]FRDFILQRKK-OH),4,4,36,–
CSCC[C@H](NC(=O)[C@H](C)N)C(=O)N[C@@H](CCCNC(=N)N)C(=O)N[C@@H](CC(C)C)C(=O)N[C@@H](CO)C(=O)N[C@@H](CCCCN)C(=O)N[C@@H](CC1CCCCC1)C(=O)N[C@@H](Cc1ccccc1)C(=O)N[C@@H](CCCNC(=N)N)C(=O)N[C@@H](CC(=O)O)C(=O)N[C@@H](Cc1ccccc1)C(=O)N[C@@H](CC1CCCCC1)C(=O)N[C@@H](CC(C)C)C(=O)N[C@@H](CCC(N)=O)C(=O)N[C@@H](CCCNC(=N)N)C(=O)N[C@@H](CCCCN)C(=O)N[C@@H](CCCCN)C(=O)O [CSP1-E1A/F7Cha/I12Cha] (H-AMRLSK[Cha]FRDF[Cha]LQRKK-OH),–,–,72,–
CSCC[C@H](NC(=O)[C@@H](N)CCC(=O)O)C(=O)N[C@@H](CCCNC(=N)N)C(=O)N[C@@H](CC(C)C)C(=O)N[C@@H](CO)C(=O)N[C@@H](CCCCN)C(=O)N[C@@H](CC1CCCCC1)C(=O)N[C@@H](Cc1ccccc1)C(=O)N[C@@H](CCCNC(=N)N)C(=O)N[C@@H](CC(=O)O)C(=O)N[C@@H](Cc1ccccc1)C(=O)N[C@@H](CC1CCCCC1)C(=O)N[C@@H](CC(C)C)C(=O)N[C@@H](CCC(N)=O)C(=O)N[C@@H](CCCNC(=N)N)C(=O)N[C@@H](CCCCN)C(=O)N[C@@H](CCCCN)C(=O)O [CSP1-F7Cha/I12Cha] (H-EMRLSK[Cha]FRDF[Cha]LQRKK-OH),6,3,–,< 1
CC[C@H](C)[C@H](NC(=O)[C@H](Cc1ccccc1)NC(=O)[C@H](CC(=O)O)NC(=O)[C@H](CCCNC(=N)N)NC(=O)[C@H](Cc1ccccc1)NC(=O)[C@H](CCC(C)C)NC(=O)[C@H](CCCCN)NC(=O)[C@H](CO)NC(=O)[C@H](CC(C)C)NC(=O)[C@H](CCCNC(=N)N)NC(=O)[C@H](CCSC)NC(=O)[C@H](C)N)C(=O)N[C@@H](CC(C)C)C(=O)N[C@@H](CCC(N)=O)C(=O)N[C@@H](CCCNC(=N)N)C(=O)N[C@@H](CCCCN)C(=O)N[C@@H](CCCCN)C(=O)O [CSP1-E1A/F7HLeu] (H-AMRLSK[hLeu]FRDFILQRKK-OH),–,–,72,–
"CC[C@H](C)[C@H](NC(=O)[C@H](Cc1ccccc1)NC(=O)[C@H](CC(=O)O)NC(=O)[C@H](CCCNC(=N)N)NC(=O)[C@H](Cc1ccccc1)NC(=O)[C@H](Cc1ccccc1)NC(=O)[C@H](CCCCN)NC(=O)[C@H](CO)NC(=O)[C@H](CC(C)C)NC(=O)[C@H](CCCNC(=N)N)NC(=O)[C@H](CCSC)NC(=O)[C@@H](N)CCC(=O)O)C(=O)N[C@@H](CC(C)C)C(=O)N[C@@H](CCC(N)=O)C(=O)N[C@@H](CCCNC(=N)N)C(=O)N[C@@H](CCCCN)C(=O)N[C@@H](CCCCN)C(=O)O [CSP1, reference compound]",1,0.5,–,–
CSCC[C@H](NC(=O)[C@H](C)N)C(=O)N[C@@H](CCCNC(=N)N)C(=O)N[C@@H](CC(C)C)C(=O)N[C@@H](CO)C(=O)N[C@@H](CCCCN)C(=O)N[C@@H](CC1CCCCC1)C(=O)N[C@@H](Cc1ccccc1)C(=O)N[C@@H](CCCNC(=N)N)C(=O)N[C@@H](CC(=O)O)C(=O)N[C@@H](Cc1ccccc1)C(=O)N[C@@H](CCC(C)C)C(=O)N[C@@H](CC(C)C)C(=O)N[C@@H](CCC(N)=O)C(=O)N[C@@H](CCCNC(=N)N)C(=O)N[C@@H](CCCCN)C(=O)N[C@@H](CCCCN)C(=O)O [CSP1-E1A/F7Cha/I12HLeu] (H-AMRLSK[Cha]FRDF[hLeu]LQRKK-OH),–,–,57,–
